Key:
Rattus norvegicus [1] = organism: Rattus norvegicus; assay: Evaluation of milk ejecting activity; format: functional
[2] = Ratio of Oxytocin to Antidiuretic activity; format: functional, Urine
Rattus norvegicus [3] = organism: Rattus norvegicus; assay: In vitro for uterotonic activity in the presence of Mg2+ ion by Munsick method; format: functional
Procedure, shortened: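 Isolated uterus bath contains 0.5 mM Mg2+.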

Rattus norvegicus [4] = assay: Evaluation of antidiuretic activity against ethanol-anesthetized rats; format: functional, Urine
Procedure, shortened: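 Rats water-loaded before assay, under ethanol anesthesia.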

Rattus norvegicus [5] = organism: Rattus norvegicus; assay: In vitro for uterotonic activity in the absence of Mg2+ ion by Munsick method; format: functional
Rattus norvegicus [6] = organism: Rattus norvegicus; assay: Evaluation of vasopressor activity; format: functional
[7] = Ratio of Oxytocin to Pressor activity; format: functional

SMILES	Activity (Rattus norvegicus [1])	Ratio [2]	Activity (Rattus norvegicus [3])	Activity (Rattus norvegicus [4])	Activity (Rattus norvegicus [5])	Activity (Rattus norvegicus [6])	Ratio [7]
CC[C@H](C)[C@@H]1NC(=O)[C@H](Cc2ccc(O)cc2)NC(=O)[C@@H](N)CSSC[C@@H](C(=O)N(C)CC(=O)N[C@@H](CC(C)C)C(=O)NCC(N)=O)NC(=O)[C@H](CC(N)=O)NC(=O)[C@H]([C@@H](C)O)NC1=O	731 U mg-1	31700	1561 U mg-1	0.037 U mg-1	1173 U mg-1	<0.5 U mg-1	
CC[C@H](C)[C@@H]1NC(=O)[C@@H](Cc2ccc(O)cc2)NC(=O)[C@H](N)CSSC[C@@H](C(=O)N(C)CC(=O)N[C@@H](CC(C)C)C(=O)NCC(N)=O)NC(=O)[C@H](CC(N)=O)NC(=O)[C@@H](CCC(N)=O)NC1=O							> 1310
CC[C@H](C)[C@@H]1NC(=O)[C@H](Cc2ccc(O)cc2)NC(=O)[C@@H](N)CSSC[C@@H](C(=O)N2CCC[C@H]2C(=O)N[C@@H](CC(C)C)C(=O)NCC(N)=O)NC(=O)[C@H](CC(N)=O)NC(=O)[C@H](CCC(N)=O)NC1=O [OXYTOCIN]	474 U mg-1		486 U mg-1	4 U mg-1	520 U mg-1		120
CC[C@H](C)[C@@H]1NC(=O)[C@H](Cc2ccc(O)cc2)NC(=O)[C@@H](N)CSSC[C@@H](C(=O)N(C)[C@@H](C)C(=O)N[C@@H](CC(C)C)C(=O)NCC(N)=O)NC(=O)[C@H](CC(N)=O)NC(=O)[C@H](CCC(N)=O)NC1=O	402 U mg-1	516	184 U mg-1	0.12 U mg-1	62 U mg-1	<0.35 U mg-1	
CC[C@H](C)[C@@H]1NC(=O)[C@H](Cc2ccc(O)cc2)NC(=O)[C@@H](N)CSSC[C@@H](C(=O)N(C)CC(=O)N[C@@H](CC(C)C)C(=O)NCC(N)=O)NC(=O)[C@H](CC(N)=O)NC(=O)[C@H](CCC(N)=O)NC1=O	564 U mg-1	2550	609 U mg-1	0.18 U mg-1	459 U mg-1	<0.35 U mg-1	
CC[C@H](C)[C@@H]1NC(=O)[C@@H](Cc2ccc(O)cc2)NC(=O)[C@H](N)CSSC[C@@H](C(=O)N(C)[C@H](C)C(=O)N[C@@H](CC(C)C)C(=O)NCC(N)=O)NC(=O)[C@H](CC(N)=O)NC(=O)[C@@H](CCC(N)=O)NC1=O							> 177
CC[C@H](C)[C@@H]1NC(=O)[C@@H](Cc2ccc(O)cc2)NC(=O)[C@H](N)CSSC[C@@H](C(=O)N(C)CC(=O)N[C@@H](CC(C)C)C(=O)NCC(N)=O)NC(=O)[C@H](CC(N)=O)NC(=O)[C@@H]([C@H](C)O)NC1=O							> 2350
CC[C@H](C)[C@@H]1NC(=O)[C@H](Cc2ccc(O)cc2)NC(=O)[C@@H](N)CSSC[C@@H](C(=O)N2CCC[C@H]2C(=O)N[C@@H](CC(C)C)C(=O)NCC(N)=O)NC(=O)[C@H](CC(N)=O)NC(=O)[C@H]([C@@H](C)O)NC1=O	543 U mg-1	510	719 U mg-1	1.8 U mg-1	923 U mg-1	0.43 U mg-1	
CC[C@H](C)[C@@H]1NC(=O)[C@H](Cc2ccc(O)cc2)NC(=O)[C@@H](N)CSSC[C@@H](C(=O)N(C)[C@@H](C)C(=O)N[C@@H](CC(C)C)C(=O)NCC(N)=O)NC(=O)[C@H](CC(N)=O)NC(=O)[C@H]([C@@H](C)O)NC1=O	243 U mg-1	2450	219 U mg-1	0.047 U mg-1	115 U mg-1	<0.6 U mg-1	
CC[C@H](C)[C@@H]1NC(=O)[C@@H](Cc2ccc(O)cc2)NC(=O)[C@H](N)CSSC[C@@H](C(=O)N(C)[C@H](C)C(=O)N[C@@H](CC(C)C)C(=O)NCC(N)=O)NC(=O)[C@H](CC(N)=O)NC(=O)[C@@H]([C@H](C)O)NC1=O							> 192
CC[C@H](C)[C@@H]1NC(=O)[C@@H](Cc2ccc(O)cc2)NC(=O)[C@H](N)CSSC[C@@H](C(=O)N2CCC[C@@H]2C(=O)N[C@@H](CC(C)C)C(=O)NCC(N)=O)NC(=O)[C@H](CC(N)=O)NC(=O)[C@@H]([C@H](C)O)NC1=O							2150

Reference: ChEMBL document CHEMBL1122425, “Synthesis and some pharmacological properties of [4-threonine,7-sarcosine]oxytocin, a peptide with high oxytocic potency, and of [4-threonine,7-N-methylalanine]oxytocin” (1983)
